Results: ChEMBL document CHEMBL4014332, “Multitargeted Imidazoles: Potential Therapeutic Leads for Alzheimer's and Other Neurodegenerative Diseases” (J Med Chem, 2017)

Tests used:
Rattus norvegicus = organism: Rattus norvegicus; assay: Inhibition of 5-LOX-mediated LTB4 production in arachidonic acid-stimulated RBL1 cells at 10 uM preincubated for 2 hrs followed by A23187 induction for 15 mins by LC/MS/MS analysis relative to control
In short: (§1)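 RBL-1 cells grown in RPMI/10% FBS, plated 9 × 10⁵ cells/well, held 2 h at 37 °C, then given compound for 2 h (screen at 10 μM, then concentration–response in triplicate). Stimulation was 12 μM A23187 for 15 min. Supernatants were extracted with MeOH/0.01% BHT and LTB₄ quantified by UPLC-MS/MS in negative ion mode.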

[1] = Change in total alpha-tubulin levels in human QBI293 cells at 1 uM after 4 hrs by ELISA relative to control; conditions: qbi293, 4 h
Homo sapiens = organism: Homo sapiens; assay: Induction of microtubule stabilization in human QBI293 cells assessed as increase in acetylated tubulin levels at 1 uM after 4 hrs by ELISA relative to control; format: cell-based
In short: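 QBI-293 cells grown in DMEM/10% FBS at 37 °C, 5% CO2, plated 6 × 10⁵ cells/well overnight, then treated with vehicle or compound (1 and 10 μM) for 4 h. Lysis was in RIPA with protease inhibitors, 1 mM PMSF and 1 μM TSA, followed by 100000g spin for 30 min. Acetylated α-tubulin was measured by ELISA on BCA-quantified supernatant, reported as fold change vs DMSO, at least triplicate, t test.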

Cyclooxygenase = target: T1, Cyclooxygenase (Rattus norvegicus, UniProt P35355+Q63921); assay: Inhibition of COX-mediated PGD2/PGE2 production in arachidonic acid-stimulated RBL1 cells preincubated for 2 hrs followed by A23187 induction for 15 mins by LC/MS/MS analysis
T1 sequence (P35355 whole entry): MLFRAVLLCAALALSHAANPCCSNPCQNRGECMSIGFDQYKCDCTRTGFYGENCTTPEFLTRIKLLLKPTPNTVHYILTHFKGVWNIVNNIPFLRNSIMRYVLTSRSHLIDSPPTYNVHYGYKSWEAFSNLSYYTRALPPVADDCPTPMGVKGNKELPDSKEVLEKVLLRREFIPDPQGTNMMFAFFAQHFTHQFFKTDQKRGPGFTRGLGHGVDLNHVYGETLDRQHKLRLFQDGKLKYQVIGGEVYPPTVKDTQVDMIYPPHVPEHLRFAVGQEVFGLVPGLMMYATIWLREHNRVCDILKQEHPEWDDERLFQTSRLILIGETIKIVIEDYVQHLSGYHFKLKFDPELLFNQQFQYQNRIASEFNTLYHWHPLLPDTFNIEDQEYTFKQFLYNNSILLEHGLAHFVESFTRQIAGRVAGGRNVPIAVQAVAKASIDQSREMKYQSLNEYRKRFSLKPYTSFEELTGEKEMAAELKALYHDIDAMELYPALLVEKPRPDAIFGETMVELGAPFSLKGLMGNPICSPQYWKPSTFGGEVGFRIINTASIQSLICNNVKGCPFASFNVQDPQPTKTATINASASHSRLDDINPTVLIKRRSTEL
T1 sequence (Q63921 whole entry): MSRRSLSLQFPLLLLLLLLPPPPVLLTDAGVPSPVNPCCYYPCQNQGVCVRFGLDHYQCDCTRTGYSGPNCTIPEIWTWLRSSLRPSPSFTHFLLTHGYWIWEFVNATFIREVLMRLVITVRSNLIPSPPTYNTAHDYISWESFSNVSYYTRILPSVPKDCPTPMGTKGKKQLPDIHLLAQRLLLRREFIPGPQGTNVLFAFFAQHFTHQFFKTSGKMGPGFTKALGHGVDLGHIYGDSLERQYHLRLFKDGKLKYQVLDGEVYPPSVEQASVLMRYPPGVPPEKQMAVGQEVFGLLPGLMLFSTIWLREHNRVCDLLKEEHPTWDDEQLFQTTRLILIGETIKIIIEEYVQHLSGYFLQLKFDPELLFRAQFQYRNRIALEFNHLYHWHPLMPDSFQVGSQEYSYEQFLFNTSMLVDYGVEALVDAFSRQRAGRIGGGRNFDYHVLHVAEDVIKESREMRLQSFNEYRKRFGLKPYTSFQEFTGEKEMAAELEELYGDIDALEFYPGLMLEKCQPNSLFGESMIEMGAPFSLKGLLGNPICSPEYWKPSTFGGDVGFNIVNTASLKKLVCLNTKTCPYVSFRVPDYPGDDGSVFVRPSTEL
In short: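 RBL-1 cells in RPMI/10% FBS, 9 × 10⁵ cells/well, held 2 h, then exposed to compound for 2 h at multiple concentrations in triplicate. Stimulation was 12 μM A23187 for 15 min. Eicosanoids were extracted with MeOH/0.01% BHT, and PGD₂ plus PGE₂ measured by UPLC-MS/MS (negative ion, 351 > 315).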

[2] = Inhibition of 5-LOX-mediated LTB4 production in arachidonic acid-stimulated RBL1 cells preincubated for 2 hrs followed by A23187 induction for 15 mins by LC/MS/MS analysis; conditions: Rattus norvegicus, RBL-1; in short: as §1

Cc1nc(Cl)c(-c2c(F)cc(F)cc2F)n1-c1ccc(Cl)cc1
inhibition (Rattus norvegicus): < 10% | Activity [1]: Non-Toxic

Cc1cc(F)c(-c2cncn2-c2ccc(Cl)cc2)c(F)c1
inhibition (Rattus norvegicus): 84% | Activity [1]: Non-Toxic

Fc1cccc(F)c1-c1c(Cl)ncn1-c1ccccc1Cl
inhibition (Rattus norvegicus): 56% | Activity [1]: Non-Toxic

Fc1ccc(F)c(-c2c(Cl)ncn2-c2ccc(OC(F)(F)F)cc2)c1F
inhibition (Rattus norvegicus): 85% | Activity [1]: Non-Toxic

Fc1ccc(-c2c(Cl)ncn2-c2ccc(Cl)cc2)cc1
inhibition (Rattus norvegicus): 59% | Activity [1]: Non-Toxic

Cc1nc(Cl)c(-c2c(F)cc(F)cc2F)n1-c1ccc(Cl)nc1
inhibition (Rattus norvegicus): 26% | Activity [1]: Non-Toxic

Fc1cc(F)c(-c2cnc(Cl)n2-c2ccc(Cl)cc2)c(F)c1
inhibition (Rattus norvegicus): 61% | Activity [1]: Non-Toxic

Fc1cc(F)c(-c2c(Cl)ncn2-c2ccc(Cl)cc2)c(F)c1
inhibition (Rattus norvegicus): 46% | Activity [1]: Non-Toxic

Fc1cc(Cl)ccc1-n1c(-c2c(F)cccc2F)cnc1Cl
inhibition (Rattus norvegicus): 49% | Activity [1]: Non-Toxic

COc1ccc(F)c(-c2cnc(Cl)n2-c2ccc(Cl)cc2)c1F
inhibition (Rattus norvegicus): 68% | FC [1]: 0.6

Fc1cccc(F)c1-c1cncn1-c1ccccc1
inhibition (Rattus norvegicus): < 10% | Activity [1]: Non-Toxic

Clc1ccc(-n2c(-c3ccccc3)cnc2Cl)cc1
inhibition (Rattus norvegicus): 52% | FC [1]: 1.2

Fc1cccc(F)c1-c1cncn1-c1ccccc1Cl
inhibition (Rattus norvegicus): < 10% | Activity [1]: Non-Toxic

Fc1cccc(F)c1-c1c(Cl)ncn1-c1ccc(OC(F)(F)F)cc1
inhibition (Rattus norvegicus): 78% | Activity [1]: Non-Toxic

Fc1ccc(F)c(-c2cnc(Cl)n2-c2ccc(OC(F)(F)F)cc2)c1F
inhibition (Rattus norvegicus): 80% | Activity [1]: Non-Toxic

C[C@H](Nc1c(-c2c(F)cc(F)cc2F)c(Cl)nc2ncnn12)C(F)(F)F
fold change (FC) (Homo sapiens): 2.5 | Activity [1]: Non-Toxic

Fc1cc(Cl)ccc1-n1cnc(Cl)c1-c1c(F)cccc1F
inhibition (Rattus norvegicus): 14% | Activity [1]: Non-Toxic

Fc1cccc(F)c1-c1cnc(Cl)n1-c1ccccc1Cl
inhibition (Rattus norvegicus): 38% | Activity [1]: Non-Toxic

COc1ccc(-n2cnc(Cl)c2-c2c(F)cc(F)cc2F)cc1
IC50 (Cyclooxygenase): 2.4 µM | inhibition (Rattus norvegicus): 86% | IC50 [2]: 9.7 µM | Activity [1]: Non-Toxic

Fc1cc(F)c(-c2c(Cl)ncn2-c2ccc(Cl)nc2)c(F)c1
inhibition (Rattus norvegicus): < 10% | FC [1]: 0.8

Cc1ncn(-c2ccc(Cl)cc2)c1-c1c(F)cccc1F
inhibition (Rattus norvegicus): 44% | Activity [1]: Non-Toxic

Fc1ccc(Cl)c(F)c1-c1cnc(Cl)n1-c1ccc(Cl)cc1
inhibition (Rattus norvegicus): 88% | FC [1]: 0.8

Fc1ccc(F)c(-c2c(Cl)nc(Cl)n2-c2ccc(OC(F)(F)F)cc2)c1F
inhibition (Rattus norvegicus): 56% | Activity [1]: Non-Toxic

Cc1ncc(-c2c(F)ccc(F)c2F)n1-c1ccc(Cl)cc1
inhibition (Rattus norvegicus): 45% | FC [1]: 0.9

Cc1nc(Cl)n(-c2ccc(Cl)cc2)c1-c1c(F)cccc1F
inhibition (Rattus norvegicus): 42% | Activity [1]: Non-Toxic

Clc1ccc(-n2c(Cl)nc(Cl)c2-c2ccccc2)cc1
inhibition (Rattus norvegicus): < 10% | Activity [1]: Non-Toxic

CCc1nc(Cl)c(-c2c(F)cccc2F)n1-c1ccc(Cl)cc1
fold change (FC) (Homo sapiens): 1.8 | inhibition (Rattus norvegicus): 81% | Activity [1]: Non-Toxic

Fc1ccc(F)c(-c2c(Cl)ncn2-c2ccc(Cl)cc2)c1
inhibition (Rattus norvegicus): 69% | Activity [1]: Non-Toxic

COc1ccc(F)c(-c2c(Cl)ncn2-c2ccc(Cl)cc2)c1F
inhibition (Rattus norvegicus): 91% | FC [1]: 0.8

COc1ccc(-c2c(Cl)ncn2-c2ccc(Cl)cc2)cc1
inhibition (Rattus norvegicus): < 10% | Activity [1]: Non-Toxic

Cc1nc(Cl)c(-c2c(F)cccc2F)n1-c1ccc(Cl)cc1
fold change (FC) (Homo sapiens): 2.5 | inhibition (Rattus norvegicus): 87% | FC [1]: 0.8

Fc1ccc(F)c(-c2cnc(Cl)n2-c2ccc(Cl)cc2)c1F
inhibition (Rattus norvegicus): 24% | Activity [1]: Non-Toxic

Cc1nc(Cl)c(-c2c(F)ccc(Cl)c2F)n1-c1ccc(Cl)cc1
fold change (FC) (Homo sapiens): 1.7 | inhibition (Rattus norvegicus): 84% | FC [1]: 0.6

Cc1ccc(F)c(-c2c(Cl)ncn2-c2ccc(Cl)cc2)c1F
inhibition (Rattus norvegicus): 78% | FC [1]: 0.8

Cc1nc(Cl)n(-c2ccc(Cl)cc2)c1-c1c(F)ccc(Cl)c1F
inhibition (Rattus norvegicus): 54% | FC [1]: 0.5

COc1ccc(-c2cncn2-c2ccc(Cl)cc2)cc1
inhibition (Rattus norvegicus): < 10% | Activity [1]: Non-Toxic

COc1ccc(-n2cncc2-c2c(F)cc(F)cc2F)cc1
inhibition (Rattus norvegicus): 25% | Activity [1]: Non-Toxic

Cc1nc(C)n(-c2ccc(Cl)cc2)c1-c1c(F)ccc(Cl)c1F
inhibition (Rattus norvegicus): 51% | Activity [1]: Non-Toxic

Cc1cc(F)c(-c2cnc(Cl)n2-c2ccc(Cl)cc2)c(F)c1
inhibition (Rattus norvegicus): 73% | Activity [1]: Non-Toxic

COc1ccc(F)c(-c2cncn2-c2ccc(Cl)cc2)c1F
inhibition (Rattus norvegicus): 78% | Activity [1]: Non-Toxic

Cc1cc(F)c(-c2c(Cl)nc(Cl)n2-c2ccc(Cl)cc2)c(F)c1
inhibition (Rattus norvegicus): 63% | FC [1]: 0.7

Fc1cccc(F)c1-c1c(Cl)nc(Cl)n1-c1ccc(Cl)cc1
inhibition (Rattus norvegicus): 90% | Activity [1]: Non-Toxic

Fc1cc(F)c(-c2cncn2-c2ccc(Cl)cc2)c(F)c1
inhibition (Rattus norvegicus): 24% | Activity [1]: Non-Toxic

Fc1cccc(F)c1-c1c(Cl)nc(Cl)n1-c1ccccc1Cl
inhibition (Rattus norvegicus): 21% | Activity [1]: Non-Toxic

Fc1cc(-n2c(-c3c(F)ccc(F)c3F)cnc2Cl)ccc1Cl
inhibition (Rattus norvegicus): 58% | Activity [1]: Non-Toxic

CC(C)Cc1ccc(C(C)C(=O)O)cc1 (stereo not drawn) [IBUPROFEN]
inhibition (Rattus norvegicus): < 10% | Activity [1]: Non-Toxic

Fc1cccc(F)c1-c1cncn1-c1ccc(OC(F)(F)F)cc1
inhibition (Rattus norvegicus): 55% | Activity [1]: Non-Toxic

Fc1ccc(F)c(-c2cncn2-c2ccc(OC(F)(F)F)cc2)c1F
inhibition (Rattus norvegicus): 52% | FC [1]: 1.2

Fc1cc(F)c(-c2c(Cl)nc(Cl)n2-c2ccc(Cl)cc2)c(F)c1
inhibition (Rattus norvegicus): 48% | Activity [1]: Non-Toxic

Cc1nc(Cl)n(-c2ccc(Cl)cc2)c1-c1c(F)ccc(F)c1F
inhibition (Rattus norvegicus): 58% | Activity [1]: Non-Toxic

Clc1ccc(-n2cncc2-c2ccccc2)cc1
inhibition (Rattus norvegicus): 16% | Activity [1]: Non-Toxic

Fc1ccc(-c2cnc(Cl)n2-c2ccc(Cl)cc2)cc1
inhibition (Rattus norvegicus): 57% | Activity [1]: Non-Toxic

Fc1cccc(F)c1-c1cnc(Cl)n1-c1ccc(OC(F)(F)F)cc1
inhibition (Rattus norvegicus): 61% | Activity [1]: Non-Toxic

Fc1cccc(F)c1-c1c(Cl)nc(Cl)n1-c1ccc(OC(F)(F)F)cc1
inhibition (Rattus norvegicus): 81% | Activity [1]: Non-Toxic
